Data on two molecules can be found in ChEMBL document CHEMBL4334446, “Evaluating the effects of fluorine on biological properties and metabolic stability of some antitubulin 3-substituted 7-phenyl-pyrroloquinolinones” (Eur J Med Chem, 2019).

In data set [1] the test system is MDA-MB-468. In words: Growth inhibition of human MDA-MB-468 cells incubated for 72 hrs by MTT assay. It counts as functional. The conditions noted are these: MDA-MB-468, 72 h.
The test system of data set [2] is A-375. In words: Growth inhibition of human A375 cells incubated for 72 hrs by MTT assay. It counts as functional. As to conditions: A-375, 72 h. (In general: Tetrazolium dyes change colour on reduction, which living cells bring about.)
The subject of data set [3] is A2058. Briefly: Growth inhibition of human A2058 cells incubated for 72 hrs by MTT assay. It counts as functional. As to conditions: A2058, 72 h.
Data set [4] relates to A-375. In words: Induction of cell cycle arrest in human A375 cells assessed as accumulation of cells at G2/M phase at 50 to 100 nM incubated for 24 hrs by PI staining based flow cytometric analysis. The format is functional. In a few lines: (§1)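 A375 and A2058 melanoma cells were treated 24 h. Cells were fixed in ice-cold 70% ethanol, then given lysis buffer with RNase A and 0.1% Triton X-100 and stained with PI. Phase distribution came from flow cytometric DNA histograms. Mean ± SEM of two independent experiments.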

The subject of data set [5] is A-375. In words: Induction of cell cycle arrest in human A375 cells assessed as reduction in cell population at S phase at 50 to 100 nM incubated for 24 hrs by PI staining based flow cytometric analysis. The format is functional. In short, it runs like this: as §1
Data set [6] relates to A-375. In words: Induction of cell cycle arrest in human A375 cells assessed as reduction in cell population at G1 phase at 50 to 100 nM incubated for 24 hrs by PI staining based flow cytometric analysis. The format is functional. In short, it runs like this:
as §1

Data set [7] relates to A2058. Briefly: Induction of cell cycle arrest in human A2058 cells assessed as reduction in cell population at S phase at 50 to 100 nM incubated for 24 hrs by PI staining based flow cytometric analysis. It counts as functional. In short, it runs like this:
as §1
(In general: In flow cytometry, cells or beads pass a laser one at a time.)

In data set [8] the test system is HeLa. In words: Cell cycle arrest in human HeLa cells assessed as proportion of mitotic cells at 50 nM incubated for 24 hrs by PI staining based flow cytometric assay (reference value: 1.5%). The format is functional.
For data set [9], the system named is HeLa. In words: Cell cycle arrest in human HeLa cells assessed as decrease in cdc25c protein expression level at 50 to 100 nM incubated for 24 hrs by western blot analysis. The format is functional, cell-based. In a few lines:
(§2)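 HeLa cells were exposed for set times, including 24 and 48 h, then washed in cold PBS and lysed on ice for 30 min. Lysates were cleared at 15000 × g at 4 °C. 10 µg protein was run by SDS-PAGE and transferred to PVDF. Blots were probed 2 h at room temperature with primary antibodies, then peroxidase secondary antibodies, and detected by ECL. Membranes were reprobed for actin as loading control.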

The subject of data set [10] is HeLa. Briefly: Cell cycle arrest in human HeLa cells assessed as decrease in phosphorylated form of cdc2 kinase at 50 to 100 nM incubated for 48 hrs by western blot analysis. It counts as functional, cell-based. In short, it runs like this:
as §2
(In general: A western blot detects proteins with antibodies after separation by electrophoresis.)

Data set [11] deals with HeLa. Briefly: Induction of apoptosis in human HeLa cells at 50 nM incubated for 24 to 48 hrs by annexin-V FITC and PI staining based flow cytometric analysis. It counts as functional, cell-based. In a few lines: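 HeLa cells were treated 24 or 48 h, then harvested and double-stained with annexin-V-FITC and PI for flow cytometry. Populations were separated as live, early apoptotic, late apoptotic and necrotic. Mean ± SEM of three independent experiments.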

For data set [12], the system named is HeLa. In words: Induction of mitochondrial membrane depolarization in human HeLa cells at 10 to 100 nM measured at early apoptotic stage of cells by JC1 staining based flow cytometric analysis. As to conditions: TDE = time-dependent effect. The format is functional, cell-based. In short, it runs like this: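 HeLa cells were treated 6, 12, 24 and 48 h with 10–100 nM. Cells were stained with JC-1, and the fraction with low mitochondrial potential was measured by flow cytometry. Mean ± SEM of three independent experiments.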

For data set [13], the system named is HeLa. In words: Induction of apoptosis in human HeLa cells assessed as decrease in Bcl2 protein expression at 10 to 100 nM incubated for 24 hrs by western blot analysis. It counts as functional, cell-based. In a few lines:
as §2

In data set [14] the test system is HeLa. Briefly: Induction of apoptosis in human HeLa cells assessed as decrease in Mcl1 protein expression at 50 to 100 nM incubated upto 48 hrs by western blot analysis. It counts as functional, cell-based. The conditions noted are these: 10 to 100 nM, in the assay text read “10 to 100 nM” for “50 to 100 nM”. In a few lines:
as §2

In data set [15] the test system is B16-BL6. In words: Growth inhibition of mouse B16-BL6 cells incubated for 72 hrs by MTT assay. The format is functional. As to conditions: B16-BL6, 72 h.
For data set [16], the system named is B16-BL6. Briefly: Antitumour activity against mouse B16-BL6 cells allografted in C57BL/6 mouse assessed as reduction in tumor mass at 7.5 mg/kg, ip administrated every other day relative to control. It counts as functional. In a few lines:
(§3)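 Male C57BL/6 mice (six weeks old) got 2.5×10^5 BL6-B16 murine melanoma cells s.c. in the dorsolateral flank, in PBS. Once tumors were measurable (about 100 mm³), mice were randomized and given drug i.p. every other day in 50 µL DMSO. Vehicle (DMSO) group served as control. Tumor volume = (D × d²)/2; tumor weight taken at end. 5 animals per group, mean ± SEM.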

For data set [17], the system named is B16-BL6. Briefly: Antitumour activity against mouse B16-BL6 cells allografted in C57BL/6 mouse assessed as reduction in tumor mass at 3 mg/kg, ip administrated every other day relative to control. The format is functional. In a few lines: as §3
A short description of data set [18]: Toxicity in C57BL/6 mouse allografted with mouse B16-BL6 cells assessed as change in body weight at 3 to 7.5 mg/kg, ip administrated every other day. It counts as organism-based. The conditions noted are these: in vivo. In a few lines: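 Male six-week-old C57BL/6 mice were given BL6-B16 murine melanoma cells subcutaneously in the dorsolateral flank in PBS. Once tumours reached about 100 mm³, mice were randomised and dosed intraperitoneally every other day with 3.0 or 7.5 mg/kg in DMSO, or vehicle alone. Body weight change was followed; 5 animals per group, mean ± SEM.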

Data set [19] can be described thus: Metabolic stability in human liver microsomes at 10 uM incubated for 30 mins in phosphate buffer at pH 7.4 by HPLC analysis. It counts as ADME, Microsome. As to conditions: pH 7.4, 0.5 h. In short, it runs like this: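 Test compound (10 μM, final) incubated at 37 °C with pooled mixed-gender HLMs (0.5 mg/mL) in 0.1 M KH₂PO₄ pH 7.4 without NADPH. Sampled at 0 and 30 min, quenched with ice-cold acetonitrile, centrifuged, supernatant analysed by HPLC with fluorescence detection (ex 344/em 493 nm). Percent remaining calculated from peak area relative to 0 min; mean ± SD, n = 3.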

Data set [20] can be described thus: Metabolic stability in NADPH-supplemented human liver microsomes assessed as parent compound remaining at 37 degC incubated for 30 mins. The format is ADME, Microsome. The conditions noted are these: read-out: Stability. In a few lines: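 Compound (10 µM) was incubated at 37 °C with 0.5 mg/mL pooled HLMs and 1 mM NADPH in 0.1 M KH2PO4 pH 7.4, sampled at 0, 2, 5, 15 and 30 min. Controls without NADPH, or buffer only, ran 0 and 30 min. Parent was quantified by HPLC-fluorescence as % of the 0 min level, n = 3. t1/2 = 0.693/k, with k from regression of ln % remaining versus time.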

Data set [21] is described as follows: Metabolic stability in human liver microsomes assessed as retention time of the parent compound at 10 uM incubated for 60 mins in presence of NADPH by HPLC analysis. It counts as ADME, Microsome. As to conditions: 1 h. In a few lines: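 Compound (10 µM) was incubated with pooled mixed-gender HLMs (0.5 mg protein/mL), 1 mM NADPH and 0.1 M KH2PO4 pH 7.4 for 60 min at 37 °C, aerobic. The reaction was started with microsomes and stopped with ice-cold acetonitrile; controls lacked NADPH. The supernatant went to C8 HPLC with fluorescence detection (ex 344, em 493 nm). Collected peaks were analyzed by ESI+ mass spectrometry.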

The structures appear in SMILES notation. Active and inactive are the calls of the source. The calls are words filed in the database; no cut-off is given here.

`CCn1ccc2c3c(=O)cc(-c4ccccc4F)[nH]c3ccc21`: the GI50 – broadly, the concentration that inhibits growth by half – in data set [1] amounted to 22.3 nM; in data set [2], 15.5 nM; in data set [3] it was 4.8 nM; in [15], 10 nM. Moreover, the result in [4], in [5], in data set [6], in [7], in data set [11] and in data set [13] was Active. In data set [14], the result was Active. For the same molecule, the Activity in [8] was 10%; in data set [12] it was “Tde”; in [18] it was “Non-Toxic”. The inhibition entry in data set [9] and in data set [10] was “Active” in each case. Moreover, in data set [16], the inhibition in vivo – broadly, how much of the control response was suppressed – at 7.5 mg/kg was 60%. For the same molecule, in [17], the inhibition in vivo at 3 mg/kg amounted to 28.6%. Further, the Stability result in data set [19] is reported as “Stable”.

With `CCn1ccc2c3c(=O)cc(-c4ccccc4)[nH]c3ccc21`, in [19], the Stability result is listed as “Stable”. The remaining at 0.5 h in data set [20] is under 70%. In addition, the Retention_time in [21] is recorded as 12.9 min.
